# In article PMC6803818 (Future Medicinal Chemistry, 2019):
# “Also recorded” adds a separate entry of the source. Where two headings read alike, the source gives them in different places.
# Columns and labels:
# [1] = tested on: cancer cell lines with homozygous Y220C mutation; conditions: cited from earlier work
# stabilized p53-Y220C DBD = stabilized p53-Y220C DBD (Homo sapiens, UniProt P04637, M133L/N239Y/N268D/V203A/Y220C); test: Differential scanning fluorimetry; format: binding; conditions: compound concentration 250 μM, 8-μM protein
# Outline: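 Thermal shift by DSF used 8 μM stabilized human p53 DBD (residues 94–312, M133L/V203A/N239Y/N268D plus Y220C) with 10× SYPRO Orange. Buffer was 25 mM KPi pH 7.2, 150 mM NaCl, 1 mM TCEP, with 5% (v/v) DMSO final. Test compound was at 250 μM. ΔTm = Tm(mutant + ligand) − Tm(mutant), averaged over replicate runs.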
# p53-Y220C DBD = p53-Y220C DBD (Homo sapiens, UniProt P04637, M133L/N239Y/N268D/V203A/Y220C); test: Isothermal titration calorimetry; format: binding
# p53 Y220C DBD (94-312) = p53 Y220C DBD (94-312) (Homo sapiens, UniProt P04637, M133L/N239Y/N268D/V203A/Y220C); test: Light scattering assay, aggregation kinetics at 37°C; format: biochemical; conditions: for slowing of initial rate of Y220C aggregation relative to PK9318: 15 μM compound
# [2] = tested on: HUH-7 cells (homozygous p53-Y220C); test: Cell viability, 72 h incubation; format: cell-based, human; conditions: for p53-Y220C-dependent cell viability reduction: HUH-7 versus HUH-7 p53 KO
# Outline: (§1)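 HUH-7 (Y220C) cells and an isogenic CRISPR/Cas9 p53 knockout clone (HUH7-F1: codon-124 frameshift on one allele, deletion of residues 125–223 on the other) were exposed to 0.6–15 μM test compound for 72 h. Viability was read in quadruplicate and normalized to blank (=1) and no-cell (=0) controls. Data are mean ± SEM of triplicates, with a paired t-test comparing parental and knockout lines.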
# [3] = tested on: NUGC-3 (Y220C) and NUGC-4 (wild-type p53); test: Cell viability of gastric cancer cell lines, 72 h; format: cell-based, human; conditions: NUGC-3 (Y220C) versus NUGC-4 (wild-type p53)
# [4] = Cell viability, 72 h incubation, isogenic knockout; format: cell-based, human; conditions: human
# Outline: as §1
# p53 wild type = p53 wild type (Homo sapiens, UniProt P04637); test: DSF with wild type p53 DBD; format: binding; conditions: same conditions as in Table 1 (250 μM)
# Outline: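 Thermal shift of the p53 DNA-binding domain (8 μM) with 10× SYPRO Orange in 25 mM KPi (pH 7.2), 150 mM NaCl, 1 mM TCEP, at 5% (v/v) final DMSO. Test compound was present at 250 μM. ΔTm = Tm (protein + ligand) − Tm (protein alone).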
# [5] = tested on: HUH-7 p53 KO cells (HUH7-F1); test: Cell viability, 72 h incubation, isogenic knockout; format: cell-based, human; conditions: 0.6 to 15 μM, 72 h, HUH-7 p53 KO
# Outline: as §1
# [6] = read-out: ITC KD, ¶ single measurement with ITC fit error, # mean of at least three independent measurements with SEM
structure (smiles),measurement,setting,value
Cn1cc(-c2ccccc2)c(-n2cccc2)n1 [PK7088],effect in Y220C cancer cell lines,[1],induced a mutant-specific increase in the amount of correctly folded protein and upregulation of p53 target genes p21 and NOXA
CCn1c2ccc(CNC)cc2c2ccc(Br)cc21 [PK9284],DSF ΔTM (°C),stabilized p53-Y220C DBD,3.0 ± 0.1 °C
same,affinity increase compared with PK083,p53-Y220C DBD,ca. tenfold
same,Kd,p53-Y220C DBD; [6],14.2 ± 2 µM
CCOc1ccc2c3cc(CNC)ccc3n(CC)c2c1 [PK9295],Kd,p53-Y220C DBD,62 ± 6.5 µM
CCn1c2ccc(CNC)cc2c2ccc(-c3cccs3)cc21 [PK9318],lowering of initial aggregation rate versus no compound,"p53 Y220C DBD (94-312); 30 μM compound, 1:10 protein–ligand ratio",approximately sixfold lower initial aggregation rate
same,cell viability,"[2]; 15 μM, 72 h, HUH-7",complete viability loss
same,concentration inducing viability loss,"[2]; 72 h, HUH-7",≥ 3.75 mM
same,p53-Y220C-dependent cell viability reduction,[2]; 72 h,p53-Y220C-dependent cell viability reduction was observed; also recorded: Y220C-mutant-specific viability reduction
same,viability at 7.5 µM,"[2]; Homo sapiens, Huh-7, 72 h, read-out: cell viability",58%
same,preferential viability reduction in p53-Y220C cells,[3],preferential viability reduction in p53-Y220C cells
same,DSF ΔTM (°C),stabilized p53-Y220C DBD; 250 µM,3.6 ± 0.2 °C
same,"viability at 72 h, 7.5 µM",[4],88%
same,"viability at 72 h, 15 µM",[4],40%
CCn1c2ccc(CNC)cc2c2ccc(-c3ccco3)cc21 [PK9320],preferential viability reduction in p53-Y220C cells,[3],preferential viability reduction in p53-Y220C cells
same,DSF ΔTM (°C),stabilized p53-Y220C DBD; 250 µM,3.7 ± 0.0 °C
same,Kd,p53-Y220C DBD; [6],4 µM
CCn1c2ccc(CNC)cc2c2ccc(-c3ccoc3)cc21 [PK9321],Kd,p53-Y220C DBD; [6],5.6 ± 1.1 µM
CCn1c2ccc(CNC)cc2c2ccc(-c3cscn3)cc21 [PK9323],preferential viability reduction in p53-Y220C cells,[3],preferential viability reduction in p53-Y220C cells
same,stabilization of the wild type in DSF,p53 wild type,neither the starting scaffold PK083 nor the second-generation carbazole PK9323 did show any stabilization of the wild type
CCn1c2ccc(CNC)cc2c2ccc(-c3ccc(C)s3)cc21 [PK9327],slowing of initial rate of Y220C aggregation relative to PK9318,p53 Y220C DBD (94-312),by a factor of two
CCn1c2ccc(CNC)cc2c2ccc(-c3cc(C)cs3)cc21 [PK9328],slowing of initial rate of Y220C aggregation relative to PK9318,p53 Y220C DBD (94-312),by a factor of two
same,cell viability,"[2]; 7.5 μM, 72 h, HUH-7",complete viability loss
same,concentration inducing viability loss,"[2]; 72 h, HUH-7",≥ 3.75 mM
same,p53-Y220C-dependent cell viability reduction,[2]; 72 h,p53-Y220C-dependent cell viability reduction was observed
same,p53-Y220C-dependent cell viability reduction,"[2]; 72 h, listed as PK3328",Y220C-mutant-specific viability reduction
same,preferential viability reduction in p53-Y220C cells,[3],preferential viability reduction in p53-Y220C cells
same,Kd,p53-Y220C DBD; [6],1.7 ± 0.2 µM
same,"viability at 72 h, 7.5 µM",[4],> 50%
CCn1c2ccc(CNC)cc2c2ccc(-c3cc(C)c(C)s3)cc21 [PK9329],effect on viability,"[2]; 0.6 to 15 μM, 72 h, HUH-7",did not have a significant effect on the viability
same,p53-Y220C-dependent cell viability reduction,[2]; 72 h,did not show any p53-Y220C-dependent viability reduction
same,effect on viability,[5],did not have a significant effect on the viability
